This test concerns the target Mu-type opioid receptor (Rattus norvegicus, UniProt P33535). The experiment in a line: Displacement of [3H]DAMGO from mu opioid receptor in rat brain membranes incubated for 45 mins by liquid scintillation counting method. In short, it runs like this:
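Rat brain membranes (cerebella removed; 0.3–0.5 mg protein) in 50 mM Tris-HCl, pH 7.4, were incubated 45 min at 35 °C with 1 nM [3H]DAMGO (MOR) or 0.5 nM [3H][Ile5,6]deltorphin II (DOR) plus varied test concentrations. Nonspecific binding was set with 10 μM naloxone. Samples were GF/C filtered, washed and scintillation counted. Ki was obtained by Cheng–Prusoff; duplicates, 3–4 experiments.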
(Displacement assays read how much labelled ligand stays bound in the presence of the test substance.)

Experimental findings from BindingDB's records for doi:10.1021/acs.jmedchem.8b01327 (2019) are described below.

Mu-type opioid receptor, sequence (P33535 whole entry): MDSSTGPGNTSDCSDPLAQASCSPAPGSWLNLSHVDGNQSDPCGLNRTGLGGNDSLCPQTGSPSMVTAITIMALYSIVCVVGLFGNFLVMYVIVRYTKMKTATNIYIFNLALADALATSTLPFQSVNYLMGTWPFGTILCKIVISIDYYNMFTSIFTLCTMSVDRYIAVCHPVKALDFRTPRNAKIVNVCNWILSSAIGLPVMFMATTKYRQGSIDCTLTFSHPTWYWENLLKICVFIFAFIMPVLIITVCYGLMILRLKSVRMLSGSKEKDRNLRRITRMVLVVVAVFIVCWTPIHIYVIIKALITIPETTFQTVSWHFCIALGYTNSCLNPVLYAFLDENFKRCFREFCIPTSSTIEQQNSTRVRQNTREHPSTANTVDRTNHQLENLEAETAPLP

As for `CO[C@@]12CC[C@@H](N[C@@H](CC(N)=O)C(=O)O)[C@@H]3Oc4c(O)ccc5c4[C@@]31CCN(C)[C@@H]2C5`, the Ki (in general, a dissociation constant, usually derived from enzyme kinetics or from competition with a known ligand) was 1.3 nM.
